Measurements reported in ChEMBL document CHEMBL4364301 (Eur J Med Chem, 2019).

Tests used:
Assay type in all cases: functional
VCaP = experiment: Antiproliferative activity against human VCaP cells assessed as reduction in cell growth incubated for 96 hrs by propidium iodide based 2D monolayer assay
Summary of the method: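 VCaP cells in RPMI 1640 with 10% FCS at 37 °C, 5% CO2, seeded 4,000–20,000 cells/well and left 24 h before dosing. Compounds from DMSO stocks were diluted in half-log steps in medium, 10 concentrations 0.0032–100 μM, triplicate wells, max 0.3% DMSO. After 96 h, cells were washed, stained with 7 μg/ml propidium iodide plus 0.1% Triton X-100 for 1–2 h at room temperature, and fluorescence read at ex 530/em 620 nm.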

LNCaP = experiment: Antiproliferative activity against human LNCAP cells assessed as reduction in cell growth incubated for 96 hrs by propidium iodide based 2D monolayer assay
Summary of the method: (§1)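 After 24 h recovery, compound in medium or medium alone (control wells) was added at 10 half-log concentrations from 0.0032 to 100 µM, in triplicate, with at most 0.3% DMSO. After 96 h, wells were PBS-washed, stained with 7 µg/ml PI and 0.1% Triton X-100, and fluorescence read at 530/620 nm. IC50 came from a 4-parameter fit, geometric mean.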

DU-145 = experiment: Antiproliferative activity against human DU145 cells assessed as reduction in cell growth incubated for 96 hrs by propidium iodide based 2D monolayer assay; details: DU-145, 96 h; summary of the method: as §1
CWR22R = experiment: Antiproliferative activity against human 22Rv1 cells assessed as reduction in cell growth incubated for 96 hrs by propidium iodide based 2D monolayer assay; details: 22Rv1, 96 h; summary of the method: as §1

| SMILES | IC50 (VCaP) [µM] | IC50 (LNCaP) [µM] | IC50 (DU-145) [µM] | IC50 (CWR22R) [µM] |
| --- | --- | --- | --- | --- |
| CC1(C)C(=O)N(c2ccc(C#N)c(C(F)(F)F)c2)C(=S)N1c1cccc(S(F)(F)(F)(F)F)c1 | 100 | 6.9 | 100 | 100 |
| CC(O)(COc1ccc(S(F)(F)(F)(F)F)cc1)C(=O)Nc1ccc(S(F)(F)(F)(F)F)cc1 (racemic) | 9.3 | 9.8 | 24.9 | 13 |
| CNC(=O)c1ccc(N2C(=S)N(c3ccc(S(F)(F)(F)(F)F)cc3)C(=O)C2(C)C)cc1F | 31.6 | 23 | 41.6 | 32.1 |
| CC(O)(CS(=O)(=O)c1cccc(S(F)(F)(F)(F)F)c1)C(=O)Nc1ccc(C#N)cc1C(F)(F)F (racemic) | 20.8 | 12.9 | 22.1 | 14.3 |
| CC(O)(CSc1cccc(S(F)(F)(F)(F)F)c1)C(=O)Nc1cccc(S(F)(F)(F)(F)F)c1 (racemic) | 29 | 12.9 | 30.3 | 17.2 |
| CC(O)(COc1ccccc1C(F)(F)F)C(=O)Nc1cccc(S(F)(F)(F)(F)F)c1 (racemic) | 36.7 | 26.3 | 52.2 | 34.9 |
| CC(O)(COc1cccc(C(F)(F)C(F)(F)F)c1)C(=O)Nc1ccc(C(F)(F)F)cc1 (racemic) | 8.1 | 3.9 | 7.6 | 3.6 |
| CC(O)(CSc1ccc(S(F)(F)(F)(F)F)cc1)C(=O)Nc1ccc(S(F)(F)(F)(F)F)cc1 (racemic) | 28 | 18.3 | 22.3 | 24.4 |
| CC(O)(CS(=O)(=O)c1cccc(S(F)(F)(F)(F)F)c1)C(=O)Nc1cccc(S(F)(F)(F)(F)F)c1 (racemic) | 19 | 11.7 | 29.4 | 15.4 |
| CC(O)(COc1ccccc1OC(F)(F)F)C(=O)Nc1cccc(S(F)(F)(F)(F)F)c1 (racemic) | 27.7 | 16.1 | 38.1 | 30 |
| CC(O)(CS(=O)(=O)c1ccc(S(F)(F)(F)(F)F)cc1)C(=O)Nc1cccc(S(F)(F)(F)(F)F)c1 (racemic) | 17.2 | 11.7 | 17.4 | 12.3 |
| CC(O)(COc1cccc(OC(F)(F)F)c1)C(=O)Nc1ccc(S(F)(F)(F)(F)F)cc1 (racemic) | 18.3 | 11 | 18.4 | 17.3 |
| CC(O)(CS(=O)(=O)c1cccc(OC(F)(F)F)c1)C(=O)Nc1cccc(S(F)(F)(F)(F)F)c1 (racemic) | 20.2 | 15.1 | 31.5 | 20.1 |
| CC(O)(COc1cccc(S(F)(F)(F)(F)F)c1)C(=O)Nc1ccc([N+](=O)[O-])cc1C(F)(F)F (racemic) | 20.3 | 12.1 | 18 | 15.5 |
| CC(O)(COc1cccc(S(F)(F)(F)(F)F)c1)C(=O)Nc1cccc(S(F)(F)(F)(F)F)c1 (racemic) | 26.7 | 10.9 | 30.7 | 27.3 |
| CC(O)(CS(=O)(=O)c1ccc(S(F)(F)(F)(F)F)cc1)C(=O)Nc1ccc(S(F)(F)(F)(F)F)cc1 (racemic) | 15.7 | 29.2 | 28.9 | 17.3 |
| CC(O)(COc1ccccc1OC(F)(F)F)C(=O)Nc1ccc(S(F)(F)(F)(F)F)cc1 (racemic) | 9.7 | 8.9 | 16.8 | 7.3 |
| CC(O)(CSc1ccc(S(F)(F)(F)(F)F)cc1)C(=O)Nc1cccc(S(F)(F)(F)(F)F)c1 (racemic) | 24.1 | 12.7 | 24.8 | 13.1 |
| CC(O)(CSc1cccc(OC(F)(F)F)c1)C(=O)Nc1ccc(S(F)(F)(F)(F)F)cc1 (racemic) | 13.8 | 12.8 | 23.8 | 14 |
| CC1(C)C(=O)N(c2ccc([N+](=O)[O-])c(C(F)(F)F)c2)C(=S)N1c1cccc(S(F)(F)(F)(F)F)c1 | 100 | 100 | 100 | 100 |
| CC(O)(CS(=O)(=O)c1cc(C(F)(F)F)cc(C(F)(F)F)c1)C(=O)Nc1ccc(S(F)(F)(F)(F)F)cc1 (racemic) | 15.8 | 13.3 | 24.4 | 12.7 |

| SMILES | IC50 (VCaP) [µM] | IC50 (LNCaP) [µM] | IC50 (DU-145) [µM] | IC50 (CWR22R) [µM] |
| --- | --- | --- | --- | --- |
| CC1(C)C(=O)N(c2ccc(S(F)(F)(F)(F)F)cc2)C(=S)N1c1cccc(C(F)(F)F)c1 | 100 | 8.8 | 100 | 59.6 |
| CC(O)(CSc1ccc(C(F)(F)F)cc1)C(=O)Nc1cccc(S(F)(F)(F)(F)F)c1 (racemic) | 27.3 | 17.5 | 27.2 | 26.9 |
| CC(O)(COc1ccc(C#N)c(F)c1)C(=O)Nc1cccc(S(F)(F)(F)(F)F)c1 (racemic) | 91.9 | 83.7 | 74.8 | 63.4 |
| CC(O)(CS(=O)(=O)c1ccc(OC(F)(F)F)cc1)C(=O)Nc1ccc(S(F)(F)(F)(F)F)cc1 (racemic) | 95.8 | 92.8 | 39.3 | 51.9 |
| CC(O)(CSc1cccc(C(F)(F)F)c1)C(=O)Nc1cccc(S(F)(F)(F)(F)F)c1 (racemic) | 20.2 | 12.7 | 19.1 | 12.9 |
| CC(O)(CS(=O)(=O)c1ccc(S(F)(F)(F)(F)F)cc1)C(=O)Nc1ccc(C#N)cc1C(F)(F)F (racemic) | 43 | 17.8 | 25.6 | 19.4 |
| CC(O)(CS(=O)(=O)c1cccc(S(F)(F)(F)(F)F)c1)C(=O)Nc1ccc([N+](=O)[O-])c(C(F)(F)F)c1 (racemic) | 24.6 | 13.8 | 17.2 | 14.8 |
| CC(O)(CS(=O)(=O)c1ccccc1OC(F)(F)F)C(=O)Nc1cccc(S(F)(F)(F)(F)F)c1 (racemic) | 13.9 | 9 | 29.1 | 17.1 |
| CC(O)(COc1cc(C(F)(F)F)cc(C(F)(F)F)c1)C(=O)Nc1cccc(C(F)(F)C(F)(F)F)c1 (racemic) | 8 | 4.7 | 9.8 | 4.5 |
| CC(O)(COc1ccc(S(F)(F)(F)(F)F)cc1)C(=O)Nc1ccc(C#N)c(C(F)(F)F)c1 (racemic) | 30.1 | 11.5 | 25.5 | 28.2 |
| CC1(C)C(=O)N(c2ccc(S(F)(F)(F)(F)F)cc2)C(=S)N1c1ccc(C(F)(F)F)cc1 | 100 | 47.4 | 100 | 100 |
| CC(O)(CSc1ccc(F)cc1)C(=O)Nc1ccc(S(F)(F)(F)(F)F)cc1 (racemic) | 23 | 12.5 | 25.4 | 13.5 |
| CC(O)(CS(=O)(=O)c1ccccc1OC(F)(F)F)C(=O)Nc1ccc(S(F)(F)(F)(F)F)cc1 (racemic) | 19.9 | 12.7 | 19.5 | 16 |
| CC(O)(COc1ccc(C#N)cc1)C(=O)Nc1cccc(S(F)(F)(F)(F)F)c1 (racemic) | 26.6 | 30 | 42.6 | 32.5 |
| CC(O)(COc1ccc(C#N)cc1)C(=O)Nc1ccc(S(F)(F)(F)(F)F)cc1 (racemic) | 100 | 100 | 32.2 | 26.1 |
| CC(O)(COc1ccc(S(F)(F)(F)(F)F)cc1)C(=O)Nc1ccc(C#N)cc1C(F)(F)F (racemic) | 25.5 | 12.3 | 16 | 14.7 |
| CC1(C)C(=O)N(c2ccc([N+](=O)[O-])c(C(F)(F)F)c2)C(=S)N1c1ccc(S(F)(F)(F)(F)F)cc1 | 100 | 13 | 100 | 100 |
| CC(O)(CSc1ccc(C(F)(F)F)cc1)C(=O)Nc1ccc(S(F)(F)(F)(F)F)cc1 (racemic) | 24.8 | 17 | 28.8 | 14.8 |
| CC(O)(CSc1cc(C(F)(F)F)cc(C(F)(F)F)c1)C(=O)Nc1ccc(S(F)(F)(F)(F)F)cc1 (racemic) | 19.4 | 17.6 | 29.7 | 15.8 |
| CC1(C)C(=O)N(c2ccc([N+](=O)[O-])cc2C(F)(F)F)C(=S)N1c1cccc(S(F)(F)(F)(F)F)c1 | 100 | 5.3 | 100 | 43.9 |
| CC(O)(CSc1ccc(OC(F)(F)F)cc1)C(=O)Nc1ccc(S(F)(F)(F)(F)F)cc1 (racemic) | 16 | 16.1 | 12.5 | 14.9 |
